# Assay: Toxicity liver stage against HepG2, at 10uM
# Type: cell-based
# Design: test concentration 10 uM, cell line HepG2-A16-CD81EGFP
# Conditions: human, HepG2-A16-CD81EGFP cells; read-out: INHIBITION
# Method in brief: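 Uninfected HepG2-A16-CD81EGFP cells, 3 × 10^3 per well, 1536-well, plated on prespotted compound at 10 μM final, parasite-free screening media added to match infected plates; puromycin 10 μM positive, DMSO 0.5% negative; run in parallel with 48 h PbLuc assay at 37 °C, 5% CO2; viability by CellTiter-Glo luminescence, normalized to controls.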
row,SMILES,cytotoxicity at 10 µM
1,O=C1NCCCCC1Sc1ccc(F)cc1F (stereo unspecified),-8.01%
2,F[C@@H]1CN(CC2CC2)C[C@@H]1OCc1nc2ccccc2o1,1.97%
3,COc1ccc(C(=O)NC[C@H]2COCc3nc4cc(C)ccc4n32)cc1,2.52%
4,O=C(NC[C@H]1OC[C@@H](NC2CCC(F)(F)CC2)[C@@H]1O)c1cccs1,-7.34%
5,CCn1nnc(NCc2ccccc2OCc2ccc(Cl)cc2)n1,-0.139%
6,CC(C)(C)OC(=O)Cn1cccc(S(=O)(=O)N2CCCC2)c1=O,5.54%
7,O=C(Cn1cnc(-c2cccs2)cc1=O)Nc1cccnc1,-3.69%
8,O=C(Cc1cccs1)N1CCOCC1CO (stereo unspecified),-4.63%
9,Cc1cccc(OC2CCN(S(=O)(=O)Cc3cccc(F)c3)CC2)n1,-7.79%
10,COC1(CNC(=O)c2ccc3nsnc3c2)CCSC1 (stereo unspecified),-1.36%
11,Cc1ccc(CN2C[C@H](N(C)Cc3cncnc3)[C@H]3OCCC[C@H]32)o1,-149%
12,CC(=O)N1CC(=O)N(c2ccsc2)CC12CCN(Cc1ccoc1)C2 (stereo unspecified),5.56%
13,O=C(c1cccs1)N1CCCn2c(nc(CN3CCCC3)cc2=O)C1,-3.32%
14,Cc1ccc(N2CCCc3sc(C(=O)NCCO)nc32)nn1,13.3%
15,COC[C@@]12CCO[C@@H]1CCN(C(=O)COc1ccc(C)cc1)C2,1.39%
16,Cc1nc(CN2CC3(CCN(c4nccs4)C3)CC2=O)cs1 (stereo unspecified),-0.646%
17,CCOCC(=O)N1C[C@@H](O)[C@H](N2CCN(c3ccccc3)CC2)C1,7.43%
18,c1cc(N2CCCC2c2cnccn2)ncn1 (stereo unspecified),-22.4%
19,O=c1c2sccc2nc2n1CCN(Cc1cccs1)CC2,4.27%
20,O=C(c1ccncc1)N1CCCN(Cc2nnc(C3CC3)o2)CC1,1.91%
21,CCC1CCCCCN1C(=O)c1coc(S(=O)(=O)N(C)C)c1 (stereo unspecified),1.66%
22,Cc1ccc(C2CN(CCCC#N)CCO2)c(C)c1 (stereo unspecified),-2.16%
23,COCC(O)CN1CCC(NC(=O)c2cscc2C)CC1 (stereo unspecified),-4.51%

row,SMILES,cytotoxicity at 10 µM
1,Cc1nc(CN(C)C(=O)Nc2cccc(COC(C)C)c2C)no1,3.95%
2,CCc1ccc(C(=O)NC[C@H]2CCCN2C(=O)c2ccc(CC)o2)o1,-5.54%
3,c1ccc(-c2nc(SCc3nnc(C4CC4)o3)n[nH]2)nc1,-1.78%
4,CN(C)CCn1cc(NC(=O)NC(C)(C)c2nccs2)cn1,-2.85%
5,N#CC(NC(=O)CC(F)(F)F)c1ccsc1 (stereo unspecified),7.61%
6,COC(=O)c1oc(CNC(C)(C)CO)cc1C,10.5%
7,O=C(NC1CC1)c1cc(Cl)ccc1-n1cnnn1,3.73%
8,Cc1ccc(N(CCC#N)C(=O)CN2CCCC2c2cccs2)cc1 (stereo unspecified),-3.75%
9,COc1c(CNCc2ccccc2Cn2cncn2)c(C)nn1C,1.56%
10,CCc1ccc(C(=O)N(CC(F)(F)F)C2CCCOC2)o1 (stereo unspecified),-7.59%
11,Cc1nn(C)c(Cl)c1C1CCCN1CC(=O)N1CCCCC1 (stereo unspecified),0.347%
12,CC(C)c1nc(CN2CCN(C(=O)CC3CCCCC3)CC2)no1,-0.95%
13,Cc1csc(NC(=O)c2cccnc2N2CCOCC2)n1,-4.75%
14,Cc1cccc(CNCCOc2ccc(S(C)(=O)=O)cc2)c1,-0.302%
15,Cc1nccn1C1CCCN(C(=O)c2cnn(C)c2C2CC2)C1 (stereo unspecified),-5.92%
16,Cc1ccc(CCNC(=O)N2CCC(Cc3cnn(C)c3)C2)cn1 (stereo unspecified),3.71%
17,CS(=O)(=O)NCC1CCCN(C(=O)c2ccc3c(c2)CCCC3)C1 (stereo unspecified),-3.54%
18,Cn1c(=O)oc2ccc(NC(=O)N3CCc4ccccc4C3)cc21,-5.66%
19,Cc1ccccc1C1CN(c2cnn(C)c(=O)c2Cl)CCO1 (stereo unspecified),-19.4%
20,CC(C)(C)CCNC(=O)c1ccc(Cl)c(NS(C)(=O)=O)c1,-3.85%
21,COCC(C)(C#N)NC(=O)COc1ccccc1Br (stereo unspecified),5.67%
22,COCCN1CCN(CC(=O)N(C)Cc2ccc(C)o2)CC1C (stereo unspecified),-127%
23,O=C(COCC1CC1)NCC(c1ccccc1)N1CCc2sccc2C1 (stereo unspecified),16.6%

row,SMILES,cytotoxicity at 10 µM
1,CCc1nc(CC(=O)N2CCC(C(=O)N3CCCC3)CC2)cs1,-2.71%
2,COc1ccc(C(C#N)NC(=O)CC2=CCCCC2)c(OC)c1 (stereo unspecified),10.7%
3,CC(=O)N1CCCN(C(=O)NCCCc2cn[nH]c2C)CC1,-9.67%
4,CC(C)(C)OC(=O)NC1(c2noc(-c3ccco3)n2)CCC1,-0.657%
5,CC(C)OCCOCC(O)CN(C)C(=O)Nc1ccc(F)cc1Cl (stereo unspecified),10.7%
6,O=C(NC1CCN(c2ncccc2F)C1)c1cccc(-n2ccnc2)c1 (stereo unspecified),9.49%
7,CCSCCC(=O)Nc1ncn(CC(=O)NCc2ccccc2)n1,20%
8,CC(=O)c1ccc(OCC(=O)NC(C)CCc2ccco2)cc1 (stereo unspecified),-9.96%
9,CCOCC1c2c(ncn2C)CCN1C(=O)c1ccoc1 (stereo unspecified),-103%
10,CSc1cccc(NC(=O)N2CCC3(CCC(=O)N(C4CC4)C3)CC2)c1,9.27%
11,COCCN(CCOC)C(=O)c1c[nH]nc1-c1cccc(F)c1,-0.25%
12,CS(=O)(=O)CCN1C[C@H](NC(=O)c2cnc(O)cn2)[C@@H](C2CC2)C1,9.24%
13,COc1ccc(OCC2CCCN(c3nc(CO)cs3)C2)cc1 (stereo unspecified),-0.715%
14,CN1CCCN(C[C@@H]2CN(C(=O)CCc3cn[nH]c3)C[C@@H]2CO)CC1,2.72%
15,COc1ccc2c(c1)OCC(CNC(=O)c1cc[nH]c1C)C2 (stereo unspecified),3.34%
16,CC(C)(O)c1cn(C2CCN(C(=O)CCC(F)(F)F)CC2)nn1,1.93%
17,Cc1cnc(CNC(=O)C2CCOc3ccccc3C2)cn1 (stereo unspecified),-2.21%
18,CN1CCCCC1CCC(=O)NCCCn1ncc2ccccc21 (stereo unspecified),-13.3%
19,Cc1nonc1C1CCCN1CCC(=O)N1CCc2ccccc2C1 (stereo unspecified),-11.2%
20,CC(C)(C)c1ncc2c(n1)CN(C(=O)c1ccc(-n3cnnn3)cc1)C2,-1.98%
21,CCCc1n[nH]cc1C(=O)NCC1COc2cc(OC)ccc2C1 (stereo unspecified),-0.506%
22,Cc1nc(CCNC(=O)C2CCN(C(C)C)CC2)sc1Cl,-8.06%
23,O=C(NC1CCCN(CCc2ccccc2)C1)c1ccccn1 (stereo unspecified),-5.42%

row,SMILES,cytotoxicity at 10 µM
1,COCCC1CCN(CC(C)n2cnc3ccccc32)CC1 (stereo unspecified),6.67%
2,CCN1CCN(C[C@H]2CC[C@@H](Cc3ccc4c(c3)OCO4)O2)CC1,-5.97%
3,CC(=O)NCCNC(=O)c1cc(COc2ccccc2)[nH]n1,-1.32%
4,CN(C)CCO[C@H]1C[C@@H](O)C12CCN(c1nccc3ccccc13)CC2,2.2%
5,Cc1cc(CN(C)CCC(O)c2ccccc2)nn1C (stereo unspecified),-17.3%
6,CCOCC(=O)N1CCC(c2nccn2CC2CC2)CC1,-7.18%
7,O=C(NCCc1ccncc1)c1ccc(S(=O)(=O)NC2CCC2)cc1,-7.54%
8,CC(=O)NC1CCN(c2cc(-c3ccccc3)nc3c(C)c(C)nn23)C1 (stereo unspecified),-3.98%
9,CCCc1nc(C(C)(C)NC(=O)C2CC(=O)N(CCOC)C2)no1 (stereo unspecified),-8.12%
10,CN(Cc1nccn1C)C1CCN(CCc2ccccn2)CC1,-8.78%
11,CCOc1cc(C(=O)NS(=O)(=O)c2cccc(C#N)c2)ccc1OC,-6.69%
12,CC1CN(CCOc2cccc(C#N)c2)CCN1Cc1nccn1C (stereo unspecified),-2.81%
13,Cc1nc2n(n1)CC(NCCC(=O)Nc1cc(C)on1)CC2 (stereo unspecified),-10.5%
14,CN(C)c1ncccc1CNS(=O)(=O)c1ccc(C(N)=O)cc1,-4.08%
15,CC(C)(C)c1n[nH]c(C2CN(Cc3nnc(C4CC4)o3)CCO2)n1 (stereo unspecified),-6.55%
16,Cc1cc(C)n(CC2CCCCN2C(=O)c2ccsc2)n1 (stereo unspecified),-10.3%
17,Cc1cnn(CC(C)NCc2csc(-c3ncccn3)n2)c1 (stereo unspecified),-6.94%
18,COc1cccc(NC(=O)NCC(O)c2ccc(F)cc2F)c1 (stereo unspecified),-1.43%
19,Cc1nc(C)n(CC2CCCN(CCC(=O)Nc3cc(C)on3)C2)n1 (stereo unspecified),-1.68%
20,N#Cc1ccc(CC(=O)N2CCC(Nc3cccnn3)CC2)cc1,-4.11%
21,CCCN(CC1COc2ccccc2O1)C(=O)CCn1cncn1 (stereo unspecified),-0.627%
22,CCc1noc(C(C)N2CCN(Cc3nnc(C4CC4)o3)CC2)n1 (stereo unspecified),-4.79%
23,CC(C)c1nc(C(=O)N2CCCC(n3cncn3)C2)c[nH]1 (stereo unspecified),-2.48%

row,SMILES,cytotoxicity at 10 µM
1,O=C1CCc2cc(C(=O)NCc3ccc(-n4cncn4)nc3)ccc2N1,-11.5%
2,Cc1ccc(C(=O)N2CCc3c(CNS(C)(=O)=O)cncc3C2)o1,-11.3%
3,CCOCC(=O)N1CCC2(CC1)COCCN2CCN(C)C,-0.464%
4,O=C(C1CCOCC1)N1CCc2ncc(CN3CCOCC3)n2CC1,-79.6%
5,Cc1nc(-c2cncnc2C2CCCNC2)no1 (stereo unspecified),6.88%
6,Cc1ccc2c(c1)C(NC(=O)N(C)C)CC21CCN(C(C)C)CC1 (stereo unspecified),-0.493%
7,CC(=O)N1CC(=O)N(c2cccnc2)CC12CCN(Cc1nccs1)C2 (stereo unspecified),6.85%
8,CN(C)C[C@@H]1CCC[C@@H]2CN(c3nccc(C(F)(F)F)n3)C[C@@H]21,-2.75%
9,Cc1ccc(CN2CCn3cc(CN(C)Cc4ccco4)nc3C2)o1,-1.09%
10,O=C(NCC1CC1)C1CCC2(CCN(C(=O)c3ccccn3)CC2)O1 (stereo unspecified),9.74%
11,CC(=O)N1C[C@H]2CCCN(Cc3ccc(C)o3)[C@H]2C1,-1.36%
12,Cc1nnn2c1COC(CNCc1nccs1)C2 (stereo unspecified),1.71%
13,Cc1cccc(CN2CCC3(CCCN(C(=O)N(C)C)C3)C2=O)n1 (stereo unspecified),1.44%
14,CN(C)C(=O)COC[C@]12COC[C@H]1CN(Cc1ccco1)C2,-0.522%
15,COCC(=O)N1C[C@H]2CCCC(OCc3cccnc3)[C@H]2C1 (stereo partly specified),-5.67%
16,Fc1cnc(N2CCC3(CC2)CN(Cc2ccccn2)CCO3)nc1,0.35%
17,CC(=O)NCC1(COc2cnccn2)C[C@@H](O)[C@@H](O)C1 (stereo partly specified),1.47%
18,CCNc1c(NC(=O)C(C)(C)C)c(=O)oc2ccccc12,-1.97%
19,CN1CC2(CCC(C(=O)N3CCOCC3)CC2)Oc2ccccc2C1=O (stereo unspecified),5.91%
